The results in this text go back to ChEMBL document CHEMBL1269010, “Phenolic bis-styrylbenzenes as β-amyloid binding ligands and free radical scavengers” (J Med Chem, 2010).

Activity calls are given as the source filed them. The rule behind the calls is not given here.

Experiment [1] in a line: Binding affinity to aggregated amyloid beta (1 to 40) by fluorescence titration analysis.
Experiment [2] deals with Mus musculus. Briefly: In vivo binding affinity to beta-amyloid plaque in PDAPP transgenic mouse hippocampus dentate gyrus region at 50 mg/kg, ip after 48 hrs. The format is functional, organism-based. Details: dose 50 mg/kg. An outline of the steps: (§1)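 Ten-month-old PDAPP mice given a single 50 mg/kg ip dose, vehicle 10% DMSO/PBS, with vehicle-only animals as control. Perfused with 4% PFA at 48 h; brain sections postfixed in 4% PFA for 5 min and mounted. CA1 and dentate gyrus plaques imaged by fluorescence microscopy at 10× and 40×.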

Experiment [3] is filed under the species Mus musculus. Briefly: Binding affinity to beta-amyloid plaque in APP/PS1 transgenic mouse brain assessed as signal-to-noise ratio after 30 mins by DAPI staining. The format is tissue-based. Summed up: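 Eleven-month-old APP/PS1 mice (Tg2576 × PS1 M146L 6.1) perfusion-fixed with 4% paraformaldehyde; cryosections 10 μm, three per concentration. Stained 30 min with 50 μM compound in 9:1 PBS/EtOH, then washed in 75% EtOH, 95% EtOH and xylene. Imaged through a DAPI filter; S/N taken from five plaque versus five background regions across three plaques per section.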

Experiment [4] deals with Radical scavenging activity. Briefly: Antioxidant activity assessed as DPPH radical scavenging activity by spectrophotometric analysis. The format is functional. Summed up:
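DPPH (100 μM) in MeOH mixed with test compound from 0 nM to 5 mM; compounds came from ~15 mM DMSO stocks diluted in MeOH. Loss of absorbance at 517 nm read on a plate reader. Each concentration run in triplicate; IC50 taken from a sigmoidal dose-response fit.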
Background: DPPH is a stable violet radical that fades when it is reduced.

Experiment [5] concerns Mus musculus. Briefly: In vivo binding affinity to beta-amyloid plaque in PDAPP transgenic mouse hippocampus CA1 region at 50 mg/kg, ip after 48 hrs. The format is functional, organism-based. Details: dose 50 mg/kg. Summed up:
as §1

Experiment [6] addresses Amyloid-beta precursor protein (Homo sapiens) (UniProt P05067). Briefly: Binding affinity to beta-amyloid plaque in normal human brain after 30 mins by fluorescence microscopy. The format is tissue-based. An outline of the steps: (§2)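 Frozen sections (10 μm) of human AD brain and age-matched control brain. Stained 30 min with 50 μM compound in 9:1 PBS/EtOH, washed in 75% EtOH, 95% EtOH and xylene, then fluorescence-imaged through a DAPI filter.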

For experiment [7] the target is unchanged. Briefly: Binding affinity to beta-amyloid plaque in brain of patient with Alzheimer's disease after 30 mins by fluorescence microscopy. The format is tissue-based. An outline of the steps: as §2
Experiment [8] concerns Mus musculus. Briefly: In vivo binding affinity to beta-amyloid plaque in mouse hippocampus dentate gyrus region at 50 mg/kg, ip after 48 hrs. Details: dose 50 mg/kg. The format is functional, organism-based.

Sequence of Amyloid-beta precursor protein (Homo sapiens) (P05067 whole entry): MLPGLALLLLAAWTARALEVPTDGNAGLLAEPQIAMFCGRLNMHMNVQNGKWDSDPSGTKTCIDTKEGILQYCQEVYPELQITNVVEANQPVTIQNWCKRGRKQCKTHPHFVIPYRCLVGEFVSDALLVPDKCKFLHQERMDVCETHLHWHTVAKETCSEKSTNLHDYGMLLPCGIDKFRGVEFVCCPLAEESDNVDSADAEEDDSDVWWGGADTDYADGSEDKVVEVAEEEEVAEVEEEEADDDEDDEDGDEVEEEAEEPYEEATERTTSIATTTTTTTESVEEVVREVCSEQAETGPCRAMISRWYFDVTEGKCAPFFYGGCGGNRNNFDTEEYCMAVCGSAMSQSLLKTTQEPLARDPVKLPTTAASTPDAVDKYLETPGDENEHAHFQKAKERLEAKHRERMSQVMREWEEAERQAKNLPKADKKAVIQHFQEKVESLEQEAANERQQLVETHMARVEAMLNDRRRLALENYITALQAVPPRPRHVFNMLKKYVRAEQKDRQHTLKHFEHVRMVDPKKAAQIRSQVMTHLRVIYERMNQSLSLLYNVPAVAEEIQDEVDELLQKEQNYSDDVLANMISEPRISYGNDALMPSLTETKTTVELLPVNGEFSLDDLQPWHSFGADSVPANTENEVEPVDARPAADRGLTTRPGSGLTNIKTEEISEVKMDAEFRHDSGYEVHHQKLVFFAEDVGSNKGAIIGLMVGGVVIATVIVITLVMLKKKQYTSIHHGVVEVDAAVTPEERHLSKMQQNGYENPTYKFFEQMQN

A word on the Kd: it is the constant that tells how readily two partners part at equilibrium. What is called IC50 is the concentration needed to halve the response being measured. Take `Oc1cc(O)cc(/C=C/c2ccc(/C=C/c3cc(O)cc(O)c3)cc2)c1`: in experiment [1], the Kd worked out at 0.16 µM. For the same compound, the outcome (in the experiment with Mus musculus [2]; in the experiment with Mus musculus [5]; in experiment [7]) was Active. For the same compound, the Ratio in the experiment filed under Mus musculus [3] is 9.6. For the same compound, the IC50 in experiment [4] was 5.1 µM. Further, the result (in experiment [6]; in the experiment with Mus musculus [8]) was inactive.

`Oc1ccc(C#Cc2ccc(C#Cc3ccc(O)cc3)cc2)cc1`: the affinity in experiment [1], expressed as Kd, was 0.054 µM. The Ratio in the experiment listed under Mus musculus [3] was 5.9. The IC50 in experiment [4] came to 45 µM.

Consider `Oc1ccc(/C=C/c2cc(O)cc(O)c2)cc1` [RESVERATROL], for which the IC50 in experiment [4] stood at 62 µM.

The compound `Oc1ccccc1/C=C/c1ccc(/C=C/c2ccccc2O)cc1` gave a Kd in experiment [1] of 0.8 µM. The Ratio in the experiment listed under Mus musculus [3] amounted to 11. The IC50 in experiment [4] was determined as 4 µM.

The compound `Oc1cccc(/C=C/c2ccc(/C=C/c3cccc(O)c3)cc2)c1` showed an equilibrium dissociation constant (Kd) in experiment [1] of 0.0053 µM. Besides, the outcome (in the experiment with Mus musculus [2]; in the experiment with Mus musculus [5]; in experiment [7]) was Active. Further, in the experiment filed under Mus musculus [3], the Ratio stood at 9.6. Further, in experiment [4], the IC50 was more than 100 µM. For the same compound, the result (in experiment [6]; in the experiment on Mus musculus [8]) was inactive.

`Oc1ccc(/C=C/c2ccc(/C=C/c3ccc(O)c(O)c3)cc2)cc1` registered a Kd in experiment [1] of 0.26 µM. For the same compound, the Ratio in the experiment filed under Mus musculus [3] was found to be 9.1. Further, the IC50 in experiment [4] was more than 100 µM.

`Oc1ccc(/C=C/c2ccc(/C=C/c3ccc(O)cc3)cc2)cc1` showed a Kd in experiment [1] of 0.0095 µM. Moreover, the result (in the experiment with Mus musculus [2]; in the experiment with Mus musculus [5]; in experiment [7]) was Active. Moreover, the Ratio in the experiment filed under Mus musculus [3] was determined as 14. Moreover, the IC50 in experiment [4] turned out to be 3.1 µM. The result (in experiment [6]; in the experiment with Mus musculus [8]) was inactive.

Regarding `Oc1ccc(/C=C/c2ccc(/C=C/c3ccccc3)cc2)cc1`, the Kd in experiment [1] came out at 0.16 µM. Besides, the Ratio in the experiment filed under Mus musculus [3] was determined as 8.1. In experiment [4], the IC50 was determined as 5.6 µM.

Regarding `O=c1c(O)c(-c2ccc(O)c(O)c2)oc2cc(O)cc(O)c12` [QUERCETIN], the IC50 in experiment [4] amounted to 1.3 µM.

In turn, `Oc1cccc(/C=C/c2ccc(/C=C/c3ccc(O)c(O)c3)cc2)c1` registered a dissociation constant Kd in experiment [1] of 0.2 µM. The Ratio in the experiment filed under Mus musculus [3] stood at 5.6. Moreover, in experiment [4], the IC50 worked out at 9.1 µM.

In experiment [1], `Oc1ccc(/C=C/c2cccc(/C=C/c3ccc(O)cc3)c2)cc1` registered a Kd of 2.5 µM. Further, the Ratio in the experiment filed under Mus musculus [3] stood at 3.1. Besides, the IC50 in experiment [4] is 3.4 µM.

The compound `Oc1ccc(/C=C/c2ccc(O)cc2)cc1` [TRANS-4,4'-DIHYDROXYSTILBENE] yielded a Kd in experiment [1] of 9.2 µM. For the same compound, the Ratio in the experiment filed under Mus musculus [3] stood at 5.2. Further, the IC50 in experiment [4] amounted to 1.8 µM.

Compound `Oc1ccc(/C=C/c2ccc(/C=C/c3cccc(O)c3)cc2)cc1` yielded a Kd in experiment [1] of 3.5 µM. In the experiment filed under Mus musculus [3], the Ratio came out at 9. The concentration for half-maximal inhibition (IC50) in experiment [4] came to 3.5 µM.

On to `Oc1ccc(/C=C/c2ccc(/C=C/c3cc(O)cc(O)c3)cc2)cc1`, for which, in experiment [1], the Kd came to 0.19 µM. In the experiment listed under Mus musculus [3], the Ratio came out at 3.8. Besides, in experiment [4], the IC50 was 4.5 µM.

In the case of `Oc1ccc(/C=C/c2ccccc2/C=C/c2ccc(O)cc2)cc1`, the Kd in experiment [1] was determined as 6.3 µM. Besides, in the experiment listed under Mus musculus [3], the Ratio worked out at 5.1. In experiment [4], the IC50 was determined as 4 µM.
